ChEMBL document CHEMBL4732237, “Discovery of 4-alkoxy-2-aryl-6,7-dimethoxyquinolines as a new class of topoisomerase I inhibitors endowed with potent in vitro anticancer activity” (2021)

Legend:
Format in all cases: functional
Settings in all cases: read-out: GI
[1] = tested on: HL-60(TB); assay: Growth inhibition of human HL-60(TB) cells at 10 uM incubated for 48 hrs by sulforhodamine B assay relative to control
Method in brief: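 NCI-60 one-dose screen: same culture, 48 h drug exposure and SRB read-out. Reported as percent growth relative to no-drug control and to time-zero cell number; 0–100 means growth inhibition, below 0 means lethality.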

[2] = tested on: K562; assay: Growth inhibition of human K562 cells at 10 uM incubated for 48 hrs by sulforhodamine B assay relative to control
Method in brief: (§1)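 NCI-60 single-dose screen. Cells were grown in RPMI 1640 with 5% FBS and 2 mM L-glutamine and plated 24 h before drug addition. Compound was added at one concentration in DMSO-derived medium and incubated for 48 h at 37 °C in 5% CO2. Read-out was SRB protein stain at 515 nm. Result is percent growth versus the no-drug control and the time-zero cell count; values below 0 indicate lethality.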

[3] = tested on: MOLT-4; assay: Growth inhibition of human MOLT-4 cells at 10 uM incubated for 48 hrs by sulforhodamine B assay relative to control
Method in brief: (§2)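 NCI one-dose screen. Cells grown in RPMI 1640 with 5% FBS and 2 mM L-glutamine, plated and incubated 24 h at 37 °C, 5% CO2. DMSO-dissolved drug added, then 48 h further incubation. Adherent cells fixed with cold TCA, suspension cells fixed after settling. Stained with 0.4% SRB, absorbance read at 515 nm. Reported as percent growth relative to no-drug control and time-zero cell number.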

[4] = tested on: SR; assay: Growth inhibition of human SR cells at 10 uM incubated for 48 hrs by sulforhodamine B assay relative to control; method in brief: as §2
[5] = tested on: EKVX; assay: Growth inhibition of human EKVX cells at 10 uM incubated for 48 hrs by sulforhodamine B assay relative to control; method in brief: as §1
[6] = tested on: HOP-92; assay: Growth inhibition of human HOP-92 cells at 10 uM incubated for 48 hrs by sulforhodamine B assay relative to control; method in brief: as §1
[7] = tested on: NCI-H226; assay: Growth inhibition of human NCI-H226 cells at 10 uM incubated for 48 hrs by sulforhodamine B assay relative to control; method in brief: as §2
[8] = tested on: NCI-H23; assay: Growth inhibition of human NCI-H23 cells at 10 uM incubated for 48 hrs by sulforhodamine B assay relative to control; method in brief: as §2
[9] = tested on: NCI-H322M; assay: Growth inhibition of human NCI-H322M cells at 10 uM incubated for 48 hrs by sulforhodamine B assay relative to control; method in brief: as §2
[10] = tested on: NCI-H460; assay: Growth inhibition of human NCI-H460 cells at 10 uM incubated for 48 hrs by sulforhodamine B assay relative to control; method in brief: as §2
[11] = tested on: COLO 205; assay: Growth inhibition of human COLO 205 cells at 10 uM incubated for 48 hrs by sulforhodamine B assay relative to control; method in brief: as §1
[12] = tested on: SW-620; assay: Growth inhibition of human SW-620 cells at 10 uM incubated for 48 hrs by sulforhodamine B assay relative to control
Method in brief: (§3)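 NCI one-dose screen across a 59-line panel. Cells were grown in RPMI 1640 with 5% FBS and 2 mM L-glutamine, plated and pre-incubated 24 h, then exposed to drug for 48 h at 37 °C, 5% CO2. Adherent cells were fixed with cold TCA (10% final), stained with 0.4% SRB in 1% acetic acid and read at 515 nm. Result is percent growth relative to no-drug control and time-zero cell count.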

[13] = tested on: SF-268; assay: Growth inhibition of human SF-268 cells at 10 uM incubated for 48 hrs by sulforhodamine B assay relative to control; method in brief: as §2
[14] = tested on: SF-295; assay: Growth inhibition of human SF-295 cells at 10 uM incubated for 48 hrs by sulforhodamine B assay relative to control; method in brief: as §2
[15] = tested on: SNB-19; assay: Growth inhibition of human SNB-19 cells at 10 uM incubated for 48 hrs by sulforhodamine B assay relative to control; method in brief: as §2
[16] = tested on: SNB-75; assay: Growth inhibition of human SNB-75 cells at 10 uM incubated for 48 hrs by sulforhodamine B assay relative to control; method in brief: as §2
[17] = tested on: U-251; assay: Growth inhibition of human U-251 cells at 10 uM incubated for 48 hrs by sulforhodamine B assay relative to control; method in brief: as §3
[18] = tested on: LOX IMVI; assay: Growth inhibition of human LOX IMVI cells at 10 uM incubated for 48 hrs by sulforhodamine B assay relative to control; method in brief: as §1
[19] = tested on: Malme-3M; assay: Growth inhibition of human Malme-3M cells at 10 uM incubated for 48 hrs by sulforhodamine B assay relative to control; method in brief: as §2
[20] = tested on: M14; assay: Growth inhibition of human M14 cells at 10 uM incubated for 48 hrs by sulforhodamine B assay relative to control; method in brief: as §1
[21] = tested on: MDA-MB-435; assay: Growth inhibition of human MDA-MB-435 cells at 10 uM incubated for 48 hrs by sulforhodamine B assay relative to control; method in brief: as §1
[22] = tested on: SK-MEL-2; assay: Growth inhibition of human SK-MEL-2 cells at 10 uM incubated for 48 hrs by sulforhodamine B assay relative to control; method in brief: as §2
[23] = tested on: UACC-62; assay: Growth inhibition of human UACC-62 cells at 10 uM incubated for 48 hrs by sulforhodamine B assay relative to control; method in brief: as §3
[24] = tested on: IGROV-1; assay: Growth inhibition of human IGROV-1 cells at 10 uM incubated for 48 hrs by sulforhodamine B assay relative to control; method in brief: as §1
[25] = tested on: OVCAR-3; assay: Growth inhibition of human OVCAR-3 cells at 10 uM incubated for 48 hrs by sulforhodamine B assay relative to control; method in brief: as §2
[26] = tested on: OVCAR-4; assay: Growth inhibition of human OVCAR-4 cells at 10 uM incubated for 48 hrs by sulforhodamine B assay relative to control; method in brief: as §2
[27] = tested on: OVCAR-5; assay: Growth inhibition of human OVCAR-5 cells at 10 uM incubated for 48 hrs by sulforhodamine B assay relative to control; method in brief: as §2
[28] = tested on: OVCAR-8; assay: Growth inhibition of human OVCAR-8 cells at 10 uM incubated for 48 hrs by sulforhodamine B assay relative to control; method in brief: as §2
[29] = tested on: NCI/ADR-RES; assay: Growth inhibition of human NCI/ADR-RES cells at 10 uM incubated for 48 hrs by sulforhodamine B assay relative to control; method in brief: as §2
[30] = tested on: UO-31; assay: Growth inhibition of human UO-31 cells at 10 uM incubated for 48 hrs by sulforhodamine B assay relative to control; method in brief: as §3
[31] = tested on: PC-3; assay: Growth inhibition of human PC-3 cells at 10 uM incubated for 48 hrs by sulforhodamine B assay relative to control; method in brief: as §2
[32] = tested on: MCF7; assay: Growth inhibition of human MCF7 cells at 10 uM incubated for 48 hrs by sulforhodamine B assay relative to control; method in brief: as §1
[33] = tested on: MDA-MB-231; assay: Growth inhibition of human MDA-MB-231 cells at 10 uM incubated for 48 hrs by sulforhodamine B assay relative to control; method in brief: as §1
[34] = tested on: Hs-578T; assay: Growth inhibition of human HS-578T cells at 10 uM incubated for 48 hrs by sulforhodamine B assay relative to control; method in brief: as §1
[35] = tested on: BT-549; assay: Growth inhibition of human BT-549 cells at 10 uM incubated for 48 hrs by sulforhodamine B assay relative to control; method in brief: as §1
[36] = tested on: MDA-MB-468; assay: Growth inhibition of human MDA-MB-468 cells at 10 uM incubated for 48 hrs by sulforhodamine B assay relative to control; method in brief: as §1

SMILES | inhibition of growth at 10 µM [1] | inhibition of growth at 10 µM [2] | inhibition of growth at 10 µM [3] | inhibition of growth at 10 µM [4] | inhibition of growth at 10 µM [5] | inhibition of growth at 10 µM [6] | inhibition of growth at 10 µM [7] | inhibition of growth at 10 µM [8] | inhibition of growth at 10 µM [9] | inhibition of growth at 10 µM [10] | inhibition of growth at 10 µM [11] | inhibition of growth at 10 µM [12] | inhibition of growth at 10 µM [13] | inhibition of growth at 10 µM [14] | inhibition of growth at 10 µM [15] | inhibition of growth at 10 µM [16] | inhibition of growth at 10 µM [17] | inhibition of growth at 10 µM [18] | inhibition of growth at 10 µM [19] | inhibition of growth at 10 µM [20] | other results
COc1cc2nc(-c3ccco3)cc(OCCCN3CCC(O)CC3)c2cc1OC | 46% | 46% | 46% | 46% | 46% | 46% | 46% | 46% | 46% | 46% | 46% | 46% | 46% | 46% | 46% | 46% | 46% | 46% | 46% | 46% | inhibition of growth at 10 µM [21]: 46%; inhibition of growth at 10 µM [22]: 46%; inhibition of growth at 10 µM [23]: 46%; inhibition of growth at 10 µM [24]: 46%; inhibition of growth at 10 µM [25]: 46%; inhibition of growth at 10 µM [26]: 46%; inhibition of growth at 10 µM [27]: 46%; inhibition of growth at 10 µM [28]: 46%; inhibition of growth at 10 µM [29]: 46%; inhibition of growth at 10 µM [30]: 46%; inhibition of growth at 10 µM [31]: 46%; inhibition of growth at 10 µM [32]: 46%; inhibition of growth at 10 µM [33]: 46%; inhibition of growth at 10 µM [34]: 46%; inhibition of growth at 10 µM [35]: 46%; inhibition of growth at 10 µM [36]: 46%
COc1cc2nc(-c3ccc(Cl)cc3)cc(OCCN3CCCC3)c2cc1OC | 3% | 3% | 3% | 3% | 3% | 3% | 3% | 3% | 3% | 3% | 3% | 3% | 3% | 3% | 3% | 3% | 3% | 3% | 3% | 3% | inhibition of growth at 10 µM [21]: 3%; inhibition of growth at 10 µM [22]: 3%; inhibition of growth at 10 µM [23]: 3%; inhibition of growth at 10 µM [24]: 3%; inhibition of growth at 10 µM [25]: 3%; inhibition of growth at 10 µM [26]: 3%; inhibition of growth at 10 µM [27]: 3%; inhibition of growth at 10 µM [28]: 3%; inhibition of growth at 10 µM [29]: 3%; inhibition of growth at 10 µM [30]: 3%; inhibition of growth at 10 µM [31]: 3%; inhibition of growth at 10 µM [32]: 3%; inhibition of growth at 10 µM [33]: 3%; inhibition of growth at 10 µM [34]: 3%; inhibition of growth at 10 µM [35]: 3%; inhibition of growth at 10 µM [36]: 3%
COc1cc2nc(-c3ccc(C(F)(F)F)cc3)cc(OCCN3CCCCC3)c2cc1OC | 13% | 13% | 13% | 13% | 13% | 13% | 13% | 13% | 13% | 13% | 13% | 13% | 13% | 13% | 13% | 13% | 13% | 13% | 13% | 13% | inhibition of growth at 10 µM [21]: 13%; inhibition of growth at 10 µM [22]: 13%; inhibition of growth at 10 µM [23]: 13%; inhibition of growth at 10 µM [24]: 13%; inhibition of growth at 10 µM [25]: 13%; inhibition of growth at 10 µM [26]: 13%; inhibition of growth at 10 µM [27]: 13%; inhibition of growth at 10 µM [28]: 13%; inhibition of growth at 10 µM [29]: 13%; inhibition of growth at 10 µM [30]: 13%; inhibition of growth at 10 µM [31]: 13%; inhibition of growth at 10 µM [32]: 13%; inhibition of growth at 10 µM [33]: 13%; inhibition of growth at 10 µM [34]: 13%; inhibition of growth at 10 µM [35]: 13%; inhibition of growth at 10 µM [36]: 13%
